Measured values: ChEMBL document CHEMBL3286095, “Synthesis and antiparasitic activity of new bis-arylimidamides: DB766 analogs modified in the terminal groups” (Eur J Med Chem, 2014)

What was measured:
[1] = tested on: Trypanosoma brucei rhodesiense; test: Antiparasitic activity against Trypanosoma brucei rhodesiense STIB900 trypomastigotes after 3 days by Alamar blue assay; assay type: functional, organism-based; settings: STIB900, 72 h
Procedure, shortened: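 Axenic trypomastigote bloodstream forms, strain STIB900, exposed to serial drug dilutions for 3 days at 37°C. Viability read by Alamar blue.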

[2] = Selectivity index, ratio of IC50 for rat L6 cells to IC50 for Trypanosoma brucei rhodesiense STIB900 trypomastigotes; assay type: toxicity, cell-based; settings: read-out: Ratio IC50
Procedure, shortened: (§1)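 SI is the IC50 in cultured L6 rat myoblasts (3-day drug exposure, Alamar blue viability) divided by the parasite IC50. Parasite assays used serial dilutions at 37°C. T. cruzi: intracellular, 4 days, β-galactosidase read-out with CPRG. T. b. rhodesiense: axenic, 3 days, Alamar blue. P. falciparum: 3 days, hypoxanthine incorporation. L. amazonensis: intracellular.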

[3] = Selectivity index, ratio of IC50 for rat L6 cells to IC50 for Leishmania amazonensis; assay type: toxicity, cell-based; settings: read-out: Ratio IC50; procedure, shortened: as §1
[4] = Selectivity index, ratio of IC50 for rat L6 cells to IC50 for chloroquine-resistant Plasmodium falciparum K1; assay type: toxicity, cell-based; settings: read-out: Ratio IC50; procedure, shortened: as §1
Plasmodium falciparum [5] = test: Antiparasitic activity against chloroquine-resistant Plasmodium falciparum K1 after 3 days by [3H]-hypoxanthine incorporation assay; assay type: functional, organism-based
Procedure, shortened: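 Erythrocytic-stage parasites exposed to serial drug dilutions at 37°C for 3 days; viability read by tritium-labelled hypoxanthine incorporation.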

[6] = Selectivity index, ratio of IC50 for rat L6 cells to IC50 for Trypanosoma cruzi Tulahen LacZ/C4 amastigotes; assay type: toxicity, cell-based; settings: read-out: Ratio IC50; procedure, shortened: as §1
Trypanosoma cruzi [7] = test: Antiparasitic activity against Trypanosoma cruzi Tulahen LacZ/C4 amastigotes after 4 days by beta-galactosidase reporter gene assay; assay type: functional, organism-based; settings: Tulahen LacZ/C4, 96 h
Procedure, shortened: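 Intracellular amastigotes of strain Tulahen LacZ/C4 given serial drug dilutions for 4 days at 37°C. The endpoint is the β-galactosidase reporter, read as a colour change after adding CPRG substrate.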

L6 = test: Cytotoxicity against rat L6 cells after 3 days by Alamar blue assay; assay type: cell-based; settings: L6, 72 h
Procedure, shortened: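 L6 rat myoblast cells cultured with compound for 3 days. Viability measured by Alamar blue.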

Trypanosoma cruzi [8] = test: Ratio of benznidazole IC50 to compound IC50 for Trypanosoma cruzi Tulahen LacZ/C4 amastigotes; assay type: functional
Plasmodium falciparum [9] = test: Ratio of pentamidine IC50 to compound IC50 for chloroquine-resistant Plasmodium falciparum K1; assay type: functional
Leishmania amazonensis = test: Antiparasitic activity against Leishmania amazonensis infected in CD-1 mouse macrophages after 72 hrs by spectrophotometric analysis; assay type: functional, organism-based

Row | SMILES | IC50 [1] [nM] | selectivity ratio [2] | selectivity ratio [3] | selectivity ratio [4] | IC50 (Plasmodium falciparum [5]) [nM] | selectivity ratio [6] | IC50 (Trypanosoma cruzi [7]) [nM] | IC50 (L6) [nM] | Ratio IC50 (Trypanosoma cruzi [8]) | Ratio IC50 (Plasmodium falciparum [9]) | IC50 (Leishmania amazonensis) [nM]
1 | CC(C)Oc1cc(NC(=N)c2ccccn2)ccc1-c1ccc(-c2ccc(NC(=N)c3ccccn3)cc2OC(C)C)o1 | 120 | 25 | 34.5 | 20.1 | 149 | 30 | 100 |  |  |  | 
2 | CC(C)Oc1cc(NC(=N)c2ncccn2)ccc1-c1ccc(-c2ccc(NC(=N)c3ncccn3)cc2OC(C)C)o1.Cl | 32 | 181 | 8.29 | 682 | 8.5 | 29 | 200 | 5800 | 9 | 5 | 
3 | CC(C)Oc1cc(NC(=N)c2cnccn2)ccc1-c1ccc(-c2ccc(NC(=N)c3cnccn3)cc2OC(C)C)o1 | 8080 | > 16 | 34.8 | > 234 | 552 | > 8.1 | 16000 | > 129000 |  |  | 
4 | CC(C)Oc1cc(NC(=N)c2cccnn2)ccc1-c1ccc(-c2ccc(NC(=N)c3cccnn3)cc2OC(C)C)o1 | 1700 | 1.06 | 1.64 | 3.09 | 582 | 1.2 | 1500 | 1800 |  |  | 
5 | CC(C)Oc1cc(NC(=N)c2ccc(Br)s2)ccc1-c1ccc(-c2ccc(NC(=N)c3ccc(Br)s3)cc2OC(C)C)o1 | 17000 | > 6.47 |  | > 120 | 914 |  | > 110000 | > 110000 |  |  | 
6 | CC(C)Oc1cc(NC(=N)c2cc(Br)cs2)ccc1-c1ccc(-c2ccc(NC(=N)c3cc(Br)cs3)cc2OC(C)C)o1 | 43900 | > 2.46 |  | > 109 | 992 |  | > 108000 | > 108000 |  |  | 
7 | Cc1csc(C(=N)Nc2ccc(-c3ccc(-c4ccc(NC(=N)c5nc(C)cs5)cc4OC(C)C)o3)c(OC(C)C)c2)n1 | 78600 | > 1.55 | > 12.2 | > 122 | 999 |  | > 122000 | > 122000 |  |  | > 10000
8 | Cc1nc(C(=N)Nc2ccc(-c3ccc(-c4ccc(NC(=N)c5csc(C)n5)cc4OC(C)C)o3)c(OC(C)C)c2)cs1 | 740 | 6.36 | 27.6 | 54 | 87 | 2.04 | 2300 | 4700 |  |  | 
9 | CC(C)Oc1cc(NC(=N)c2csc(N)n2)ccc1-c1ccc(-c2ccc(NC(=N)c3csc(N)n3)cc2OC(C)C)o1 | 357 | 10.4 | 2.18 | 94.9 | 39 | 0.66 | 5600 | 3700 |  |  | 
10 | CNc1nc(C(=N)Nc2ccc(-c3ccc(-c4ccc(NC(=N)c5csc(NC)n5)cc4OC(C)C)o3)c(OC(C)C)c2)cs1 | 92 | 8.69 | 2.67 | 25.8 | 31 | 0.35 | 2300 | 800 |  |  | 
11 | CC(=O)Nc1nc(C(=N)Nc2ccc(-c3ccc(-c4ccc(NC(=N)c5csc(NC(C)=O)n5)cc4OC(C)C)o3)c(OC(C)C)c2)cs1.Cl | 12 | 50 | 2.73 | 66.7 | 9 | 0.38 | 1600 | 600 |  | 5 | 
12 | CC(=O)N(C)c1nc(C(=N)Nc2ccc(-c3ccc(-c4ccc(NC(=N)c5csc(N(C)C(C)=O)n5)cc4OC(C)C)o3)c(OC(C)C)c2)cs1 | 78 | 10.3 | 0.99 | 22.6 | 35 | 0.26 | 3100 | 800 |  |  | 
13 | CC(C)Oc1cc(NC(=N)c2ccc[nH]2)ccc1-c1ccc(-c2ccc(NC(=N)c3ccc[nH]3)cc2OC(C)C)o1 | 115 | 8.69 | 1.11 | 40 | 25 | 0.24 | 4100 | 1000 |  |  | 
14 | CC(C)Oc1cc(NC(=N)c2ncc[nH]2)ccc1-c1ccc(-c2ccc(NC(=N)c3ncc[nH]3)cc2OC(C)C)o1 | 60 | 26.7 | 4.32 | 107 | 15 | 2.67 | 600 | 1600 |  |  | 
15 | CC(C)Oc1cc(NC(=N)c2cn(C)cn2)ccc1-c1ccc(-c2ccc(NC(=N)c3cn(C)cn3)cc2OC(C)C)o1 | 108 | 74.1 | 1.6 | 148 | 54 | 0.44 | 18000 | 8000 |  |  | 
16 | CC(C)Oc1cc(NC(=N)c2ccn(C)n2)ccc1-c1ccc(-c2ccc(NC(=N)c3ccn(C)n3)cc2OC(C)C)o1 | 436 | 3.21 | 1.89 | 20 | 70 | 0.23 | 6100 | 1400 |  |  | 
17 | O=C(Cn1ccnc1[N+](=O)[O-])NCc1ccccc1 [BENZNIDAZOLE] |  |  |  |  |  | > 80 | 1870 | > 150000 |  |  | 
